EBI2 block: antagonists of human EBI2 receptor; inhibition, % at 5 µM; hit rate 0.81% among 360,000; P32249; AID 651636; EBI2 beta-arrestin recruitment, luminescence, 7a,25-OHC stimulated; in the data active = inhibition above about 38%;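 also: enzyme fragment complementation signal reports receptor beta-arrestin coupling in cells; 0% = agonist plus DMSO wells and 100% = wells without agonist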
Exocytosis inh: lytic granule exocytosis inhibition; AID 651702; TALL-104 LAMP-1 surface exposure, flow cytometry; cells stimulated with thapsigargin and PMA; inhibition, % at 10 µM; hit rate 0.66% among 360,000;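 active = inhibition above about 55%, limit read from the data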
MC4R ag barr: human MC4R agonism via beta-arrestin. P32245. U2OS MC4R beta-arrestin complementation, luminescence; percent of melanotan II response, DMSO zero. activation, % at 8.9 µM. hit rate 0.98% among 360,000. AID 540308;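 active = activation above a per-plate cutoff, the mean activation of sample wells on that plate plus 3 SD, cut at about 8% in these data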
Target sequence (P32245 whole entry, looked up): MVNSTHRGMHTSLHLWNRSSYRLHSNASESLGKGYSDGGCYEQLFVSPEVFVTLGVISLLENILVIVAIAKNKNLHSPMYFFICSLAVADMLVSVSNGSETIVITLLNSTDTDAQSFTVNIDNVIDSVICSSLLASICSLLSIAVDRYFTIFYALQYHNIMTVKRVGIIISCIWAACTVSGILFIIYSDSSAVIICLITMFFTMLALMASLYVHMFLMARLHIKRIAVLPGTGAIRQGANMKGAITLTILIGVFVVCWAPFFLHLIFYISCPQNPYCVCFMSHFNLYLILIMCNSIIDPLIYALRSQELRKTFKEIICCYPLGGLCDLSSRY
Myeloid diff MLP: myeloid differentiation induction. calls only at 10 µM. hit rate 1% among 360,000. ER-HoxA9 myeloid progenitors, lysozyme-GFP differentiation, flow cytometry;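 active = normalized GFP-positive differentiation at or above the plate's own cutoff, the solvent-only control mean plus 3 SD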;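 also: cells exposed to compound for four days before flow analysis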
MC4R antag cAMP: blocks human MC4R cAMP signaling. inhibition, % at 6.5 µM. MC4R-expressing cells, MTII-stimulated cAMP, LANCE TR-FRET. hit rate 0.48% among 360,000. P32245;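 active = inhibition above its plate's cutoff, the mean of tested wells on that plate plus 3 SD, cut at about 29% in these data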;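 also: 0% = Melanotan II alone and 100% = Melanotan II plus saturating MCL0020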
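System: U2OS cells stably expressing human melanocortin 4 receptor (MC4R). Reagent: Melanotan II challenge after compound preincubation. Doses: 6.5 µM. Times: 30-min compound, 1-h challenge, 1-h detection, room temperature. Measured by: TR-FRET with Eu-cAMP and labeled anti-cAMP, 671 nm. Replicates: singlicate.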
Myeloid diff CP1: compounds promoting myeloid differentiation | shares compounds with Myeloid diff MLP | ER-HoxA9 myeloid progenitors, GFP/Mac1 double-positive flow | hit rate 2% among 2,300 | calls only | AID 651706;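 active = share of green or green-and-red cells above 9 and 9% in run 1 or 4 and 3% in run 2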
GFP autofluor: flagged as fluorescent in myeloid differentiation counter-screen; hit rate 7.4% among 2,300; ER-HoxA9 myeloid progenitors, no estrogen, GFP autofluorescence flow cytometry; vehicle wells 0%, positive control 100%; AID 651707; fluorescence response, % (test concentration not listed); shares compounds with Myeloid diff MLP;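 active = over 5% cells positive for green fluorescent reporter, or over 2% positive for both it and APC stain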;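 also: range taken on the double positive population between DMSO and positive control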
* hit, by the source's call; i = inactive; · = no result given; + = active, no number. In the library only some 3.7% were active in any assay of this set; here they are far more common.

SMILES	EBI2 block	Exocytosis inh	MC4R ag barr	Myeloid diff MLP	MC4R antag cAMP	Myeloid diff CP1	GFP autofluor
O=C(NCC1CCCO1)c1ccc(NS(=O)(=O)c2ccccc2)cc1 (stereo not given)	11.0	0.7	2.9	i	-10.4	·	·
N#Cc1c(N)n(-c2cccc(C(=O)O)c2)c2nc3ccccc3nc12	8.3	-0.8	-1.2	+	-6.0	i	0.5
CCCCOC(=O)c1cc(C)nc2ccc(Br)cc12	15.1	-3.9	0.8	i	3.1	·	·
O=C(COC(=O)c1cc[n+]([O-])cc1)Nc1ccc(Cl)cc1C(F)(F)F	9.0	1.7	0.2	i	2.8	·	·
Clc1cc(Cl)cc(Nc2ccccc2CN(C/C=C/c2ccc3c(c2)OCO3)Cc2ccccc2)c1	-19.6	-2.1	-1.8	i	4.9	i	0.0
COc1ccc(NC(=O)C2C(c3ccccc3)C2(Cl)Cl)cc1 (stereo not given)	0.4	7.9	-2.1	i	5.4	·	·
N#C/C(=C(/O)COC(=O)CSc1ccc2ccccc2c1)c1nc2ccccc2[nH]1	1.1	-3.2	6.9	i	11.2	·	·
O=C(Cc1cn2ccsc2n1)NCCc1ccc(F)cc1	2.9	-1.2	0.7	i	2.2	i	0.0
Cn1cccc1/C=N/NC(=O)CSc1nc2ccccc2n1C	-1.5	-4.8	-0.7	i	6.8	·	·
CCOC(=O)c1c(NC(=O)CNCCOC)sc2c1CCCC2	-5.2	-6.2	-1.7	i	6.2	i	0.0
Cc1cc2c3c(c1C)C1(C(=O)N3C(C)(C)CC2C)C(C#N)=C(N)Oc2n[nH]c(C)c21 (stereo not given)	-14.7	-2.8	0.8	+	-4.1	i	0.0
Cc1ccc(S(=O)(=O)N2CCCCC2CCNC(=O)C(=O)Nc2ccccc2F)cc1 (stereo not given)	-3.7	-11.2	2.0	+	-2.4	i	0.0
COc1ccc(OC(F)(F)F)cc1CC1(C)C(=O)Nc2ccc(-c3ccsc3)cc21 (stereo not given)	10.1	35.4	-0.9	i	5.3	·	·
Cc1cc2c(cc1S(=O)(=O)N1CCN(c3cccc(C(F)(F)F)c3)CC1)OCC(=O)N2	-1.5	-1.7	7.6	i	6.0	·	·
Cc1ccccc1S(=O)(=O)/N=C(/c1ccccc1)N1CCOCC1	6.3	-2.7	-3.0	i	-0.1	·	·
COC(=O)[C@H]1C[C@@]2(O)CN(S(=O)(=O)c3ccc(C)cc3)C[C@@]2(OC(=O)NC2CC2)C[C@H]1C(=O)OC	-2.4	9.2	0.7	i	11.7	·	·
CCOc1ccccc1C1CC(c2cccs2)=NN1S(C)(=O)=O (stereo not given)	7.7	2.9	0.7	+	14.9	i	91.8*
COc1ccc(F)cc1S(=O)(=O)NCCCn1ccnc1	5.3	1.6	-0.9	i	6.1	·	·
O=C(N/N=C/c1ccccn1)c1cc(-c2ccc3ccccc3c2)n[nH]1	-17.9	3.7	5.0	i	5.4	i	0.5
O=C(NCc1cccnc1)c1cnn2ccccc12	-8.1	-2.7	-1.1	i	6.0	·	·
CC(=O)Nc1ccc(-c2ccnc3c2CC(C(=O)Nc2cccc(C(F)(F)F)c2)O3)cc1 (stereo not given)	-1.0	-14.4	0.0	+	-4.2	i	0.3
Cc1cc(C)c(C(CC(=O)c2cccs2)C(C#N)C#N)c(C)c1 (stereo not given)	9.8	-1.7	-3.0	i	14.2	·	·
O=C(CCN1CCN(c2ccccc2)CC1)Nc1ccccc1F	8.7	0.2	2.4	i	19.4	i	0.3
Cc1onc(-c2c(Cl)cccc2Cl)c1C(=O)NCc1ccc(S(N)(=O)=O)cc1	-2.5	-10.7	2.9	i	17.8	i	0.3
O=C(Nc1ccc(SC(F)F)cc1)C12CCC(CC1)C2	6.2	6.8	-0.7	i	-1.6	·	·
SMILES	EBI2 block	Exocytosis inh	MC4R ag barr	Myeloid diff MLP	MC4R antag cAMP	Myeloid diff CP1	GFP autofluor
CCn1c(=O)[nH]c(=O)c2c(N)c(C(=O)c3cc(F)ccc3F)sc21	-7.3	1.4	-4.0	i	-22.6	·	·
Cc1cccc(-n2ncc3c2CCCC3NC(=O)c2ccc[n+]([O-])c2)c1C (stereo not given)	-1.4	-1.6	-2.4	i	-1.8	·	·
COc1cccc(NC(=O)Nc2ccc(Cc3ccncc3)cc2)c1	14.1	-0.3	-0.4	+	9.6	i	0.6
O=C(Nc1cc(C(F)(F)F)cc(C(F)(F)F)c1)O[C@@H]1c2ccccc2[C@@H]2Cc3csc[n+]3[C@H]12	27.0	-0.4	·	i	·	·	·
COc1ccc(/C=N/NC2=NS(=O)(=O)c3ccccc32)cc1OC(C)=O	-1.6	-12.5	-0.3	i	6.7	i	0.0
CC(C)(C)OC(=O)C[C@@H]1C/C=C\C[C@H](CC(=O)NCCO)C(=O)NC[C@H](c2ccccc2)OC1=O	-16.0	16.5	-0.7	i	2.7	·	·
CN(CC(=O)Nc1cc([N+](=O)[O-])ccc1Cl)Cc1ccc(Br)cc1	-0.2	9.1	1.2	i	2.4	i	0.3
Cc1cc(C)n2ncc(C(=O)NCc3cccnc3)c2n1	-0.5	3.8	-2.2	+	16.4	i	0.0
COc1cccc(-n2c(SCC(=O)Nc3cc(C)on3)nc3ccccc3c2=O)c1	-5.2	-4.7	-1.6	i	2.7	·	·
Cn1c(=O)[nH]c(=O)c2c1nc(Br)n2Cc1cccc(Br)c1	0.8	12.0	-1.9	i	-9.8	i	0.0
CCOC(=O)C1(C)CCN1C(=O)c1cccs1 (stereo not given)	-2.6	-4.3	-0.8	i	0.3	·	·
CC1(C)CN(CCc2ccccc2)C(=O)[C@H]1CC(=O)Nc1ccccc1	1.5	-1.8	-0.5	+	11.3	i	10.1*
O=C(CC1C(=O)NCCN1C(=O)Nc1ccccc1)Nc1ccc(F)cc1 (stereo not given)	12.4	27.4	-0.3	i	1.3	·	·
Cc1cc(NC(=O)c2noc3c2CCCC3)n(-c2ccccc2)n1	-8.9	0.0	-1.8	+	-3.4	i	0.0
COc1cccc(/C=c2\s/c(=C/C(=O)c3ccc(C)cc3)[nH]c2=O)c1OC	9.7	6.2	-1.8	i	-2.6	·	·
Cc1ccc(S(=O)(=O)NCCCCCC(=O)Nc2cccc(C)c2)cc1	0.6	-0.6	-0.6	i	7.8	·	·
COc1ccc(C(=O)NC23CC4CC(CC(C4)C2)C3)cc1	-2.9	1.7	-0.8	i	7.3	·	·
CC1(O)N(CCC(=O)Nc2cccc(F)c2)C(=O)OC12CCCCC2 (stereo not given)	9.1	-0.3	-1.3	i	7.4	·	·

Source: PubChem BioAssay (several laboratories)
